In ChEMBL document CHEMBL6083205, “A comprehensive apoptotic assessment of niloticin in cervical cancer cells: a tirucallane-type triterpenoid from Aphanamixis polystachya (Wall.) Parker” (RSC Med Chem, 2024):
Activity calls are given as the source filed them. The calls are words filed in the database; no cut-off is given here.

Assays:
HeLa [1] = assay: Induction of apoptosis in human HeLa cells assessed as increase in caspase-8 activation at 7 to 11 uM by fluorometric assay; format: functional, cell-based; details: dose 7-11 µM
Summary of the method: (§1)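 HeLa seeded at 3 × 10^6 in 6-well plates, treated at 7 and 11 μM; caspase-3, -8 and -9 activity each measured by fluorometric kit per manufacturer's protocol; fluorescence read at ex 400 nm / em 505 nm; fold change versus control; mean ± SD.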

HeLa [2] = assay: Induction of cell cycle arrest in human HeLa cells assessed as proportion of cell accumulation at G2 phase at 7 uM by propidium iodide staining based flow cytometry (reference value: 8.7%); format: functional
HeLa [3] = assay: Inhibition of colony formation in human HeLa cells assessed as decrease in number of colonies formed at 3 to 6 uM incubated for 9 days by crystal violet staining based microscopic analysis; format: functional, cell-based; details: dose 3-6 µM, time 9.0 day
Summary of the method: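 HeLa seeded at 1 × 10^3 cells in 6-well plates; after attachment treated at 3 and 6 μM and grown 9 days at 37 °C; fixed in 70% methanol, stained with 0.3% crystal violet, PBS-washed; colonies imaged and counted by image analysis.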

HeLa [4] = assay: Antimetastatic activity in human HeLa cells assessed as inhibition of cell migration at 3 to 6 uM measured after 24 to 48 hrs by scratch wound assay; format: functional, cell-based; details: dose 3-6 µM, time 24-48 hrs
Summary of the method: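 HeLa monolayer formed 24 h after seeding, scratched with a pipette tip and washed with PBS; treated at 3 and 6 μM, untreated cells as control; wound imaged at 0, 24 and 48 h; percentage wound closure/area measured by image analysis.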

PANC-1 = assay: Antiproliferative activity against human PANC-1 cells assessed as inhibition of cell growth incubated for 24 hrs by MTT assay; format: functional, cell-based; details: PANC-1, 24 h
Summary of the method: (§2)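 Cells kept in DMEM with 10% FBS and 1% antibiotic-antimycotic at 37 °C and 5% CO2. Seeded at 8 × 10^3 cells per 100 μL and left 24 h, then exposed 24 h to 5, 10, 20, 50 or 100 μM. MTT at 0.5 mg/mL in HBSS was added for 2–4 h at 37 °C in the dark. Formazan was dissolved in DMSO, A570 was read, and IC50 was derived.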

HeLa [5] = assay: Induction of apoptosis in human HeLa cells assessed as proportion of early apoptotic cells at 7 uM by AnnexinV-FITC/PI staining based FACS analysis (reference value: 4.5%); format: functional
HeLa [6] = assay: Induction of apoptosis in human HeLa cells assessed as cells with compromised membrane by measuring increase in red fluorescence intensity at 7 to 11 uM by acridine orange/ethidium bromide dual staining based fluorescence microscopy; format: functional, cell-based; details: dose 7-11 µM
Summary of the method: (§3)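 HeLa exposed to 7 and 11 μM versus untreated control; live/dead staining either with acridine orange–ethidium bromide dual stain (fluorescence, FITC filter) or with APOPercentage dye (pink uptake, brightfield); imaged on inverted microscope.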

A549 = assay: Antiproliferative activity against human A549 cells assessed as inhibition of cell growth incubated for 24 hrs by MTT assay; format: functional, cell-based; details: A549, 24 h; summary of the method: as §2
HeLa [7] = assay: Induction of apoptosis in human HeLa cells assessed as DNA fragmentation at 7 to 11 uM incubated for 24 hrs by ethidium bromide staining based agarose gel electrophoresis analysis; format: functional, cell-based; details: dose 7-11 µM
Summary of the method: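 HeLa treated at 7 and 11 μM; genomic DNA isolated by kit, quantified by nanodrop and normalised; run on 0.8% agarose at 80 V, stained with ethidium bromide; laddering imaged by gel documentation.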

HeLa [8] = assay: Induction of apoptosis in human HeLa cells assessed as cells with impaired membrane by measuring increase in pink colour intensity at 7 to 11 uM by APOP staining based microscopy; format: functional, cell-based; details: dose 7-11 µM; summary of the method: as §3
MDA-MB-231 = assay: Antiproliferative activity against human MDA-MB-231 cells assessed as inhibition of cell growth incubated for 24 hrs by MTT assay; format: functional, cell-based; details: MDA-MB-231, 24 h; summary of the method: as §2
HeLa [9] = assay: Induction of mitochondrial membrane potential depolarization in human HeLa cells assessed as decrease in JC-1 aggregate to monomer ratio at 7 to 11 uM incubated for 24 hrs by JC-1 staining based fluorescence microscopic analysis; format: functional, cell-based; details: dose 7-11 µM
Summary of the method: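 HeLa treated for 24 h, then stained with JC-1 dye; red aggregate and green monomer fluorescence imaged on inverted microscope with FITC filter; aggregate-to-monomer ratio calculated relative to control; mean ± SD; scale bar 50 μm.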

HeLa [10] = assay: Induction of cell cycle arrest in human HeLa cells assessed as proportion of cell accumulation at G1 phase at 7 uM by propidium iodide staining based flow cytometry (reference value: 67.7%); format: functional
HeLa [11] = assay: Induction of cell cycle arrest in human HeLa cells assessed as proportion of cell accumulation at subG0 phase at 7 uM by propidium iodide staining based flow cytometry (reference value: 7.6%); format: functional
HeLa [12] = assay: Induction of apoptosis in human HeLa cells assessed as increase in number of cells with condensed nucleic acids at 7 to 11 uM incubated for 24 hrs by Hoechst 33342 staining based fluorescence light microscopy; format: functional, cell-based; details: dose 7-11 µM
Summary of the method: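 HeLa, 7 × 10^3 cells/well, treated 24 h at 7 and 11 μM; stained with Hoechst 33342 (1 μg mL−1 in PBS); condensed nuclei imaged through DAPI filter on inverted fluorescence microscope.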

HeLa [13] = assay: Induction of cell cycle arrest in human HeLa cells assessed as downregulation of Cyclin A2 protein expression at 7 to 11 uM by western blot analysis; format: functional, cell-based; details: dose 7-11 µM
Summary of the method: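 Protein extracted from treated and untreated HeLa, BCA-quantified and normalised; SDS-PAGE, PVDF transfer, 5% skim milk block; primary antibodies 18 h at 4 °C, HRP secondary; chemiluminescent detection of Cdk-2, cyclin A2, cyclin B1, Cdc-25 with β-actin loading control.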

HeLa [14] = assay: Induction of apoptosis in human HeLa cells assessed as increase in caspase-9 activation at 7 to 11 uM by fluorometric assay; format: functional, cell-based; details: dose 7-11 µM; summary of the method: as §1
HeLa [15] = assay: Antimetastatic activity in human HeLa cells assessed as downregulation of Ki67 expression at 3 to 6 uM incubated for 24 hrs by DAPI staining based immunofluorescence analysis; format: functional, cell-based; details: dose 3-6 µM
Summary of the method: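 HeLa, 7 × 10^3 cells/well, treated at two concentrations for 24 h; fixed in 4% paraformaldehyde 15–30 min at 37 °C, permeabilised with 0.1% Triton-X 10 min, blocked in 5% BSA/PBST 1 h; Ki67 primary antibody overnight, then secondary antibody and DAPI counterstain; fluorescence microscopy imaging, fluorescence intensity quantified; mean ± SD.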

HeLa [16] = assay: Induction of apoptosis in human HeLa cells assessed as proportion of viable cells at 7 uM by AnnexinV-FITC/PI staining based FACS analysis (reference value: 77.7%); format: functional
HeLa [17] = assay: Induction of cell cycle arrest in human HeLa cells assessed as proportion of cell accumulation at S phase at 7 uM by propidium iodide staining based flow cytometry (reference value: 15.9%); format: functional

C[C@@H](C[C@@H](O)[C@@H]1OC1(C)C)[C@@H]1CC[C@]2(C)C3=CC[C@H]4C(C)(C)C(=O)CC[C@]4(C)[C@H]3CC[C@@]12C
Activity (HeLa [1]): Active
Activity (HeLa [2]): 5.4%
inhibition (HeLa [3]): Dose-dependent-effect
Activity (HeLa [4]): Active
IC50 (PANC-1): 16.5 µM
Activity (HeLa [5]): 50.9%
Activity (HeLa [6]): Active
IC50 (A549): 30.6 µM
Activity (HeLa [7]): Active
Activity (HeLa [8]): Active
IC50 (MDA-MB-231): 23.9 µM
Activity (HeLa [9]): Active
Activity (HeLa [10]): 64%
Activity (HeLa [11]): 25.6%
Activity (HeLa [12]): Active
Activity (HeLa [13]): Active
Activity (HeLa [14]): Active
Activity (HeLa [15]): Active
Activity (HeLa [16]): 38.3%
Activity (HeLa [17]): 4.9%
